Data as given in ChEMBL document CHEMBL4330087, “Synthesis, antimicrobial activity, attenuation of aminoglycoside resistance in MRSA, and ribosomal A-site binding of pyrene-neomycin conjugates” (Eur J Med Chem, 2019).
≈ marks a conversion by molar mass, not a printed value. Calls of active or inactive are those of the source. The rule behind the calls is not given here.

Assays:
[1] = test system: Staphylococcus aureus; experiment: Antibacterial activity against NEO-sensitive Staphylococcus aureus 25923 after 15 to 20 hrs by CLSI protocol based microdilution assay; assay type: functional
Method in brief: (§1)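 CLSI broth microdilution on exponential-phase bacteria at ~3×10^5 cells/mL in cation-adjusted Mueller-Hinton broth. Serial 2-fold dilutions gave final concentrations of 50 to 0.78 μM; compound stocks were 10× in 10% DMSO. Incubated at 37 °C for 15-20 h, growth read at A595. Percent inhibition averaged over triplicates; MIC in μM.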

[2] = organism: Homo sapiens; experiment: Displacement of F-NEO from human mitochondrial rRNA-A site A1490G mutant after 10 to 20 mins by fluorescence assay relative to NEO
Method in brief: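 100 nM F-NEO:A-site complex in 10 mM HEPES, 50 mM NaCl, 0.04 mM EDTA, pH 7.0, mixed with ligand and incubated 10-20 min at room temperature. Fluorescence read at ex 485/em 525 nm, in duplicate. Percent binding was computed from the intensities of ligand-treated complex, complex without ligand, and complex with neomycin.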

[3] = test system: Staphylococcus aureus; experiment: Antibacterial activity against NEO-sensitive Staphylococcus aureus harboring NorA mutant after 15 to 20 hrs by CLSI protocol based microdilution assay; assay type: functional; method in brief: as §1
[4] = test system: Staphylococcus epidermidis; experiment: Antibacterial activity against NEO-sensitive Staphylococcus epidermidis 12384 after 15 to 20 hrs by CLSI protocol based microdilution assay; assay type: functional; method in brief: as §1
[5] = test system: Staphylococcus aureus; experiment: Antibacterial activity against methicillin-resistant Staphylococcus aureus 33591 after 15 to 20 hrs by CLSI protocol based microdilution assay; assay type: functional; method in brief: as §1
[6] = test system: Staphylococcus aureus; experiment: Antibacterial activity against methicillin-resistant Staphylococcus aureus A960649 after 15 to 20 hrs by CLSI protocol based microdilution assay; assay type: functional; method in brief: as §1
[7] = test system: Staphylococcus aureus; experiment: Antibacterial activity against methicillin-resistant Staphylococcus aureus SU-5 after 15 to 20 hrs by CLSI protocol based microdilution assay; assay type: functional; method in brief: as §1
[8] = test system: Staphylococcus aureus; experiment: Antibacterial activity against methicillin-resistant Staphylococcus aureus M0602 after 15 to 20 hrs by CLSI protocol based microdilution assay; assay type: functional; method in brief: as §1
[9] = test system: Streptococcus pyogenes; experiment: Antibacterial activity against NEO-resistant Streptococcus pyogenes C203 after 15 to 20 hrs by CLSI protocol based microdilution assay; assay type: functional; method in brief: as §1
[10] = test system: Bacillus anthracis; experiment: Antibacterial activity against NEO-sensitive Bacillus anthracis BA852 after 15 to 20 hrs by CLSI protocol based microdilution assay; assay type: functional; method in brief: as §1
[11] = test system: Mycolicibacterium smegmatis; experiment: Antibacterial activity against NEO-sensitive Mycobacterium smegmatis after 15 to 20 hrs by CLSI protocol based microdilution assay; assay type: functional; method in brief: as §1
[12] = test system: Escherichia coli; experiment: Antibacterial activity against NEO-sensitive Escherichia coli ATCC 25922 after 15 to 20 hrs by CLSI protocol based microdilution assay; assay type: functional; method in brief: as §1
[13] = test system: Escherichia coli; experiment: Antibacterial activity against NEO-sensitive Escherichia coli harboring TolC mutant after 15 to 20 hrs by CLSI protocol based microdilution assay; assay type: functional; method in brief: as §1
[14] = test system: Escherichia coli; experiment: Antibacterial activity against multidrug-resistant Escherichia coli H4H after 15 to 20 hrs by CLSI protocol based microdilution assay; assay type: functional; method in brief: as §1
[15] = test system: Escherichia coli; experiment: Antibacterial activity against multidrug-resistant Escherichia coli H4H at 6.25 uM after 15 to 20 hrs by CLSI protocol based microdilution assay relative to control; assay type: functional
Method in brief: (§2)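 Exponential-phase cultures were exposed to 6.25 μM compound in duplicate with neomycin as reference, at 37 °C in a humidified incubator for 15-20 h. Broth and culture controls received sterile water with 1% DMSO. Percent growth inhibition was calculated against the growth and background controls.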

[16] = test system: Escherichia coli; experiment: Antibacterial activity against Escherichia coli O157:H7 at 6.25 uM after 15 to 20 hrs by CLSI protocol based microdilution assay relative to control; assay type: functional; method in brief: as §2
[17] = test system: Acinetobacter baumannii; experiment: Antibacterial activity against NEO-sensitive Acinetobacter baumannii ATCC 19606 at 6.25 uM after 15 to 20 hrs by CLSI protocol based microdilution assay relative to control; assay type: functional, ATCC 19606 = CIP 70.34 = JCM 6841
Method in brief: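 Single-concentration screen at 6.25 μM against exponential-phase cultures, in duplicate, with NEO as reference. Enterococcus was grown in BHI broth, M. smegmatis in TS broth with 0.05% Tween 80, and all other strains in TS broth. The 1% DMSO water vehicle was added to broth (background) and culture (growth control). Incubation was 37 °C, humidified, 15-20 h. Result is percent growth inhibition.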

[18] = test system: Ribosomal RNA A-site; experiment: Binding affinity to rRNA-A site in Escherichia coli S30 extract assessed as inhibition of protein translation after 20 mins; assay type: nucleic-acid assay
[19] = test system: Ribosomal RNA A-site; experiment: Binding affinity to rRNA-A site in human MDA-MB-231 cells assessed as inhibition of protein translation; assay type: cell-based
[20] = test system: Staphylococcus aureus; experiment: Antibacterial activity against NEO-sensitive Staphylococcus aureus C2 after 15 to 20 hrs by CLSI protocol based microdilution assay; assay type: functional
Method in brief: (§3)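 CLSI broth microdilution MIC in triplicate on exponential-phase cells, ~3×10^5 cells per mL in cation-adjusted Mueller-Hinton broth. Compound was added from 10× stocks in 10% DMSO as serial 2-fold dilutions, final 50 to 0.78 μM. Plates were incubated at 37 °C, humidified, 15-20 h. Growth was read as absorbance at 595 nm, and percent inhibition was averaged over triplicates.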

[21] = test system: Staphylococcus aureus; experiment: Antibacterial activity against NEO-sensitive Staphylococcus aureus C1 after 15 to 20 hrs by CLSI protocol based microdilution assay; assay type: functional; method in brief: as §3
[22] = test system: Staphylococcus aureus; experiment: Antibacterial activity against NEO-sensitive Staphylococcus aureus NRS77 after 15 to 20 hrs by CLSI protocol based microdilution assay; assay type: functional; method in brief: as §3
[23] = test system: Staphylococcus aureus; experiment: Antibacterial activity against NEO-sensitive Staphylococcus aureus 6538 after 15 to 20 hrs by CLSI protocol based microdilution assay; assay type: functional; method in brief: as §3
[24] = Toxicity in Caenorhabditis elegans infected with methicillin-resistant Staphylococcus aureus assessed as effect on nematode larvae viability by measuring decrease in formazan production at 6.25 to 50 uM after 24 hrs by MTT assay relative to control
[25] = Toxicity in Caenorhabditis elegans infected with methicillin-resistant Staphylococcus aureus assessed as effect on nematode larvae viability by measuring decrease in formazan production at 3.13 to 1.56 uM after 24 hrs by MTT assay

| Compound | MIC [1] [µM] | inhibition [2] [%] | MIC [3] [µM] | MIC [4] [µM] | MIC [5] [µM] | MIC [6] [µM] | MIC [7] [µM] | MIC [8] [µM] | MIC [9] | MIC [10] [µM] | MIC [11] [µM] | MIC [12] [µM] | MIC [13] [µM] | MIC [14] [µM] | Activity [15] | Activity [16] [%] | Activity [17] [%] | IC50 [18] [nM] | IC50 [19] [nM] | MIC [20] [µM] | other results |
| --- | --- | --- | --- | --- | --- | --- | --- | --- | --- | --- | --- | --- | --- | --- | --- | --- | --- | --- | --- | --- | --- |
| NC[C@@H]1O[C@H](O[C@H]2[C@@H](O)[C@H](O[C@@H]3[C@@H](O)[C@H](N)C[C@H](N)[C@H]3O[C@H]3O[C@H](CN)[C@@H](O)[C@H](O)[C@H]3N)O[C@@H]2CSCCNC(=O)CCCc2ccc3ccc4cccc5ccc2c3c45)[C@H](N)[C@@H](O)[C@@H]1O | 12.5 (≈ 11.8 µg/mL) | 58 | 6.25 to 12.5 (≈ 5.9 to 11.8 µg/mL) | 6.25 (≈ 5.9 µg/mL) | 12.5 (≈ 11.8 µg/mL) | 12.5 (≈ 11.8 µg/mL) | 25 (≈ 23.6 µg/mL) | 25 (≈ 23.6 µg/mL) | 50 µM (≈ 47.2 µg/mL) | 6.25 (≈ 5.9 µg/mL) | 6.25 (≈ 5.9 µg/mL) | > 25 | 6.25 (≈ 5.9 µg/mL) | > 25 | <=30% | 3 | 10 | 927 | 927 | – | – |
| NC[C@@H]1O[C@H](O[C@H]2[C@@H](O)[C@H](O[C@@H]3[C@@H](O)[C@H](N)C[C@H](N)[C@H]3O[C@H]3O[C@H](CN)[C@@H](O)[C@H](O)[C@H]3N)O[C@@H]2CNC(=O)CCCc2ccc3ccc4cccc5ccc2c3c45)[C@H](N)[C@@H](O)[C@@H]1O | 12.5 (≈ 11 µg/mL) | 88 | 12.5 (≈ 11 µg/mL) | 12.5 (≈ 11 µg/mL) | 12.5 (≈ 11 µg/mL) | 12.5 (≈ 11 µg/mL) | 25 (≈ 22.1 µg/mL) | 25 (≈ 22.1 µg/mL) | 25 µM (≈ 22.1 µg/mL) | 12.5 (≈ 11 µg/mL) | 12.5 (≈ 11 µg/mL) | > 25 | 12.5 (≈ 11 µg/mL) | > 25 | 0% | 0 | 5 | – | – | – | – |
| NC[C@@H]1O[C@H](O[C@H]2[C@@H](O)[C@H](O[C@@H]3[C@@H](O)[C@H](N)C[C@H](N)[C@H]3O[C@H]3O[C@H](CN)[C@@H](O)[C@H](O)[C@H]3N)O[C@@H]2CSCCNC(=O)CCc2ccc3ccc4cccc5ccc2c3c45)[C@H](N)[C@@H](O)[C@@H]1O | – | 65 | – | – | – | – | – | – | – | – | – | – | – | – | inactive | – | 8 | – | – | 12.5 (≈ 11.6 µg/mL) | MIC [21]: 25 µM (≈ 23.3 µg/mL); MIC [22]: 6.3 µM (≈ 5.86 µg/mL); MIC [23]: 12.5 µM (≈ 11.6 µg/mL); Activity [24]: 50 to 75%; Activity [25]: Non-Toxic |
| NC[C@@H]1O[C@H](O[C@H]2[C@@H](O)[C@H](O[C@@H]3[C@@H](O)[C@H](N)C[C@H](N)[C@H]3O[C@H]3O[C@H](CN)[C@@H](O)[C@H](O)[C@H]3N)O[C@@H]2CNC(=O)Cc2ccc3ccc4cccc5ccc2c3c45)[C@H](N)[C@@H](O)[C@@H]1O | – | 22 | – | – | – | – | – | – | – | – | – | – | – | – | inactive | 0 | 6 | 1280 | 1200 to 1280 | > 25 | MIC [21]: > 25 µM; MIC [22]: > 25 µM; MIC [23]: > 25 µM |
| NC[C@@H]1O[C@H](O[C@H]2[C@@H](O)[C@H](O[C@@H]3[C@@H](O)[C@H](N)C[C@H](N)[C@H]3O[C@H]3O[C@H](CN)[C@@H](O)[C@H](O)[C@H]3N)O[C@@H]2CSCCNC(=O)Cc2ccc3ccc4cccc5ccc2c3c45)[C@H](N)[C@@H](O)[C@@H]1O | – | 102 | 6.25 to 12.5 (≈ 5.73 to 11.5 µg/mL) | 6.25 (≈ 5.73 µg/mL) | – | 12.5 (≈ 11.5 µg/mL) | 25 (≈ 22.9 µg/mL) | 25 (≈ 22.9 µg/mL) | inactive | 6.25 (≈ 5.73 µg/mL) | 6.25 (≈ 5.73 µg/mL) | > 25 | 6.25 (≈ 5.73 µg/mL) | > 25 | – | – | 6 | 269 | 269 | 12.5 (≈ 11.5 µg/mL) | MIC [21]: 12.5 µM (≈ 11.5 µg/mL); MIC [22]: 3.2 µM (≈ 2.93 µg/mL); Activity [24]: 50 to 75%; Activity [25]: Non-Toxic |
| NC[C@@H]1O[C@H](O[C@H]2[C@@H](O)[C@H](O[C@@H]3[C@@H](O)[C@H](N)C[C@H](N)[C@H]3O[C@H]3O[C@H](CN)[C@@H](O)[C@H](O)[C@H]3N)O[C@@H]2CSCCNC(=S)NCCCCCCNC(=O)CCCc2ccc3ccc4cccc5ccc2c3c45)[C@H](N)[C@@H](O)[C@@H]1O | 6.25 (≈ 6.89 µg/mL) | 58 | 6.25 (≈ 6.89 µg/mL) | 3.13 (≈ 3.45 µg/mL) | 25 (≈ 27.6 µg/mL) | 25 (≈ 27.6 µg/mL) | 50 (≈ 55.1 µg/mL) | 25 to 50 (≈ 27.6 to 55.1 µg/mL) | inactive | 3.13 (≈ 3.45 µg/mL) | 6.25 (≈ 6.89 µg/mL) | > 25 | 1.56 to 3.13 (≈ 1.72 to 3.45 µg/mL) | > 25 | 5 - 30% | 0 | 8 | 213 | 213 | – | – |
